TNAP inh hiacc = TNAP (human) inhibition, high acceptor. inhibition, % at 20 µM. P05186. 0.03% of 200,000 active. purified TNAP, CDP-star luminescence, 1 M DEA;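 active means over 50% inhibition of tissue-nonspecific alkaline phosphatase at 20 µM in the single-dose screen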
Target sequence (P05186 whole entry, looked up): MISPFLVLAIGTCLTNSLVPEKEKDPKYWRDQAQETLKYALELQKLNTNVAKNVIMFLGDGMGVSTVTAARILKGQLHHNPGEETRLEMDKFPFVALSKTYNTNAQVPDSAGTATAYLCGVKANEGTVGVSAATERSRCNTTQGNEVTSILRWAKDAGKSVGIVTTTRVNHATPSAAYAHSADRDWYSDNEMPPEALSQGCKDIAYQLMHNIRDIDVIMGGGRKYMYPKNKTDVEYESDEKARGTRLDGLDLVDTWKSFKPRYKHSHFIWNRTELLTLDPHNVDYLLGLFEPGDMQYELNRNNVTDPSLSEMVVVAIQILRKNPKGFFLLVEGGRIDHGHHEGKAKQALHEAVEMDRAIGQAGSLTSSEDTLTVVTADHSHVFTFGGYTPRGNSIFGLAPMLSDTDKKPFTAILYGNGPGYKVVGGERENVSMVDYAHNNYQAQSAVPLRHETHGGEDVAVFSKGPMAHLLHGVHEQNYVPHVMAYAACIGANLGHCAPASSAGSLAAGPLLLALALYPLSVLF
TNAP act hi DEA = activators of human TNAP at high phosphate acceptor concentration. P05186. activation factor at 20 µM. 200,000 tested, under 10 active. purified TNAP, CDP-star luminescence, 1 M DEA, 30 min; hits give high values; 0 = EDTA background, 1 = DMSO-only activity. AID 1136;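 active means activation factor at least 2 at 20 µM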
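Assay system: human TNAP; Input: enzyme diluted 1/800 final; Reagent: CDP-star luminogenic substrate at 100 µM final; Timing: 30 min, room temperature; Signal: luminescence; Evaluation: TNAP activation factor scaled between EDTA and DMSO control wells.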
zVAD death inh = L929 zVAD cell death inhibition; L929 zVAD necroptosis rescue, ATP luminescence, 24 h; with zVAD 60 µM; viability rescue, % at 10 µM; 0.38% of 220,000 active; AID 1377;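 active means activation, scaled between plate controls, above about 75%, limit read from the data; inactive means activation under that limit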
TNAP inh no acc = inhibitors of human TNAP without phosphate acceptor; P05186; purified TNAP, CDP-star luminescence, 30 min; inhibition, % at 20 µM; 0.26% of 200,000 active; AID 1012;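 active means tissue-nonspecific alkaline phosphatase inhibition above about 50% at 20 µM in the single-dose screen, limit read from the data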
TNF death inh = blocks TNF-alpha induced death of Jurkat FADD-/- cells. Jurkat FADD-/- TNF necroptosis rescue, ATP luminescence, 24 h; 0 = TNF only, 100 = no-TNF cells. activation (protection from cell death), % at 10 µM. 0.068% of 220,000 active. AID 463075;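 active means activation, meaning protection from cell death, of at least 50% relative to plate controls; inactive means activation below 50%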;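 further: necroptosis triggered by 40 ng/mL TNF-alpha added together with compound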
sdo1 growth = compounds rescuing growth of sdo1-depleted yeast, bone marrow failure model. S. cerevisiae sdo1-depleted JHY4D growth rescue, OD600 30 h; hits give high values; pdr5 snq2 efflux-pump mutant strain. z-score at 10 µM. 0.21% of 140,000 active. AID 817;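 active means z-score above 3 at both the 24 hr and the 30 hr optical density reads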
A number is an active result. Compounds with a hit are over-represented: about 0.81% of the library has one in this group of screens.

How did COc1cc(C2C(C#N)=C(N)Oc3n[nH]c(-c4cccs4)c32)cc(OC)c1O (stereo unspecified) do in these assays?
TNAP inh hiacc: inactive; TNAP act hi DEA: inactive; zVAD death inh: inactive; TNAP inh no acc: 54; TNF death inh: inactive

Results for Cc1[nH]c2ccccc2c1C(=O)CSc1nc2ncc(Cl)cc2[nH]1 ?
TNAP inh hiacc: inactive; TNAP act hi DEA: inactive; zVAD death inh: inactive; TNAP inh no acc: 58.4; TNF death inh: inactive

Results for COc1ccc2nc(NC(=O)Cc3ccc(OC)c(S(=O)(=O)N4CCOCC4)c3)sc2c1 ?
TNAP inh hiacc: inactive; TNAP act hi DEA: inactive; zVAD death inh: 91.9; TNAP inh no acc: inactive; TNF death inh: inactive; sdo1 growth: inactive

Results for COc1ccc(N2CCN(C(=O)CCNS(=O)(=O)c3ccc(Br)s3)CC2)cc1 ?
TNAP inh hiacc: inactive; TNAP act hi DEA: inactive; zVAD death inh: inactive; TNAP inh no acc: inactive; TNF death inh: inactive; sdo1 growth: inactive

What do the screens show for `CCN(CC)c1ccc(NC(=O)Cn2c(C(C)NC(=O)c3ccc(C)cc3)nc3ccccc32)cc1` (stereo unspecified)?
TNAP inh hiacc: inactive; TNAP act hi DEA: 2.3; zVAD death inh: inactive; TNAP inh no acc: inactive; TNF death inh: inactive

How did N#C/C(=C\c1ccc(O)c(O)c1)C(=O)N1CCCC1 do in these assays?
TNAP inh hiacc: inactive; TNAP act hi DEA: inactive; zVAD death inh: inactive; TNAP inh no acc: 72.6; TNF death inh: inactive

How did COc1cccc(C2=NOC(C(=O)N3CCN(C(=O)c4ccco4)CC3)C2)c1 (stereo unspecified) do in these assays?
TNAP inh hiacc: inactive; TNAP act hi DEA: inactive; zVAD death inh: 77.1; TNAP inh no acc: inactive; TNF death inh: inactive; sdo1 growth: inactive

What do the screens show for `COC(=O)c1ccccc1NC(=O)NCc1c(C)nn(C)c1C`?
TNAP inh hiacc: inactive; TNAP act hi DEA: inactive; zVAD death inh: inactive; TNAP inh no acc: inactive; TNF death inh: inactive

What do the screens show for `O=C1CSC(c2ccccn2)N1Cc1cn2ccccc2n1` (stereo unspecified)?
TNAP inh hiacc: inactive; TNAP act hi DEA: inactive; zVAD death inh: inactive; TNAP inh no acc: inactive; TNF death inh: inactive; sdo1 growth: inactive

Results for Cc1cc2cc(C#N)c(N3CCN(S(C)(=O)=O)CC3)nc2cc1C ?
TNAP inh hiacc: inactive; TNAP act hi DEA: inactive; zVAD death inh: inactive; TNAP inh no acc: inactive; TNF death inh: inactive; sdo1 growth: inactive

Results for COc1cc(C2OCC3C(c4ccc(OC5OC(CO)C(O)C(O)C5O)c(OC)c4)OCC23)ccc1O (stereo unspecified) ?
TNAP inh hiacc: inactive; TNAP act hi DEA: inactive; zVAD death inh: inactive; TNAP inh no acc: 64; TNF death inh: inactive

How did COc1ccc(CCNC(=O)CCN2C(=O)c3cccc4cccc(c34)C2=O)cc1OC do in these assays?
TNAP inh hiacc: inactive; TNAP act hi DEA: inactive; zVAD death inh: inactive; TNAP inh no acc: inactive; TNF death inh: inactive

Results for Cc1ccccc1NC(=O)Cc1nnc(NC(=O)Nc2ccccc2F)s1 ?
zVAD death inh: inactive; TNF death inh: inactive

What do the screens show for `CCCC(=O)Nc1nc2ccc(OC)cc2s1`?
TNAP inh hiacc: inactive; TNAP act hi DEA: inactive; zVAD death inh: inactive; TNAP inh no acc: inactive; TNF death inh: inactive; sdo1 growth: inactive

Results for CCC(=O)n1nc(-c2ccc(OC)cc2)nc1SC ?
TNAP inh hiacc: inactive; TNAP act hi DEA: inactive; zVAD death inh: inactive; TNAP inh no acc: 54; TNF death inh: inactive; sdo1 growth: inactive

What do the screens show for `CCOc1ccc(NS(=O)(=O)c2ccc(NS(=O)(=O)c3ccc(SC)cc3)cc2)cc1`?
TNAP inh hiacc: inactive; TNAP act hi DEA: inactive; zVAD death inh: inactive; TNAP inh no acc: inactive; TNF death inh: inactive; sdo1 growth: inactive

What do the screens show for `CCOc1cc(/C=C2\CCC/C(=C\c3cc(Cl)c(O)c(OCC)c3)C2=O)cc(Cl)c1O`?
TNAP inh hiacc: 53.4; TNAP act hi DEA: inactive; zVAD death inh: inactive; TNAP inh no acc: inactive; TNF death inh: inactive; sdo1 growth: inactive

How did O=C(Nc1ccc(-n2cnnn2)cc1)C1CCC1 do in these assays?
TNAP inh hiacc: inactive; TNAP act hi DEA: inactive; zVAD death inh: inactive; TNAP inh no acc: inactive; TNF death inh: inactive; sdo1 growth: inactive

How did c1ccc(CSc2nnc(-c3ccco3)o2)cc1 do in these assays?
zVAD death inh: inactive; TNF death inh: 52.1

How did O=C(OCC(=O)N1CCN(C(=O)c2ccco2)CC1)c1cn(-c2ccccc2)nc1-c1ccccc1 do in these assays?
TNAP inh hiacc: inactive; TNAP act hi DEA: inactive; zVAD death inh: 79; TNAP inh no acc: inactive; TNF death inh: inactive; sdo1 growth: inactive

Results for COC(=O)c1cc(S(=O)(=O)n2nc(C)c(Br)c2C)c(Cl)cc1Cl ?
TNAP inh hiacc: inactive; TNAP act hi DEA: inactive; zVAD death inh: inactive; TNAP inh no acc: inactive; TNF death inh: inactive; sdo1 growth: inactive

Results for CCC(=O)n1nc(-c2ccc(Cl)cc2)nc1SC ?
TNAP inh hiacc: inactive; TNAP act hi DEA: inactive; zVAD death inh: inactive; TNAP inh no acc: 60; TNF death inh: inactive; sdo1 growth: inactive

Results for COc1ccc(-c2nc(SC)n(C(=O)c3ccco3)n2)cc1 ?
TNAP inh hiacc: inactive; TNAP act hi DEA: inactive; zVAD death inh: inactive; TNAP inh no acc: 52; TNF death inh: inactive; sdo1 growth: inactive

What do the screens show for `CN1CCc2cc(Cl)c(O)cc2[C@@H](c2ccccc2)C1`?
TNAP inh hiacc: inactive; TNAP act hi DEA: inactive; TNAP inh no acc: inactive

Results for CCOC(=O)c1c(NC(=O)CSc2nncs2)sc(C)c1-c1ccccc1 ?
TNAP inh hiacc: inactive; TNAP act hi DEA: inactive; zVAD death inh: inactive; TNAP inh no acc: inactive; TNF death inh: inactive; sdo1 growth: inactive

How did N#C/C(=C\c1ccncc1)c1nc2ccccc2c(=O)[nH]1 do in these assays?
TNAP inh hiacc: inactive; TNAP act hi DEA: inactive; zVAD death inh: inactive; TNAP inh no acc: 54.5; TNF death inh: inactive

Results for Cc1ccc(NC(=O)c2ccc(Nc3c([N+](=O)[O-])cc([N+](=O)[O-])cc3[N+](=O)[O-])cc2)cc1 ?
TNAP inh hiacc: 53.7; TNAP act hi DEA: inactive; zVAD death inh: inactive; TNAP inh no acc: inactive; TNF death inh: inactive; sdo1 growth: inactive

How did O=P(O)(O)c1ccccc1OCCCCCOc1ccccc1P(=O)(O)O do in these assays?
TNAP inh hiacc: inactive; TNAP act hi DEA: inactive; zVAD death inh: inactive; TNAP inh no acc: 88.9; TNF death inh: inactive; sdo1 growth: inactive

What do the screens show for `O=C(c1ccc([N+](=O)[O-])cc1)N1CCSC1c1ccc(Br)cc1` (stereo unspecified)?
TNAP inh hiacc: inactive; TNAP act hi DEA: inactive; zVAD death inh: inactive; TNAP inh no acc: inactive; TNF death inh: inactive

What do the screens show for `O=C(COc1cccc(-n2cnnn2)c1)Nc1ccccc1`?
TNAP inh hiacc: inactive; TNAP act hi DEA: inactive; zVAD death inh: inactive; TNAP inh no acc: inactive; TNF death inh: inactive; sdo1 growth: inactive
